This is an account of results in ChEMBL document CHEMBL1147937, “Kinesin spindle protein (KSP) inhibitors. Part V: discovery of 2-propylamino-2,4-diaryl-2,5-dihydropyrroles as potent, water-soluble KSP inhibitors, and modulation of their basicity by beta-fluorination to overcome cellular efflux by P-glycoprotein” (Bioorg Med Chem Lett, 2007).

Where only a bound is given, the exact number is not on record here.

What is called IC50 is the midpoint of a concentration-inhibition curve. Lower therefore signals higher potency. The term logP denotes the decadic logarithm of the partition coefficient of the neutral form, usually between octanol and water. Read a high logP as higher lipophilicity. As a reminder, the pKa is the negative logarithm of the acid dissociation constant. A low value points to a stronger acid or weaker base. A word on the solubility: it is the dissolved amount per volume that the medium holds. By efflux ratio is commonly meant a quotient of directional permeabilities that is used to spot active efflux.

For series [1], the target named is T1, Kinesin-like protein KIF11 (Homo sapiens, UniProt P52732).
T1 sequence (P52732 whole entry): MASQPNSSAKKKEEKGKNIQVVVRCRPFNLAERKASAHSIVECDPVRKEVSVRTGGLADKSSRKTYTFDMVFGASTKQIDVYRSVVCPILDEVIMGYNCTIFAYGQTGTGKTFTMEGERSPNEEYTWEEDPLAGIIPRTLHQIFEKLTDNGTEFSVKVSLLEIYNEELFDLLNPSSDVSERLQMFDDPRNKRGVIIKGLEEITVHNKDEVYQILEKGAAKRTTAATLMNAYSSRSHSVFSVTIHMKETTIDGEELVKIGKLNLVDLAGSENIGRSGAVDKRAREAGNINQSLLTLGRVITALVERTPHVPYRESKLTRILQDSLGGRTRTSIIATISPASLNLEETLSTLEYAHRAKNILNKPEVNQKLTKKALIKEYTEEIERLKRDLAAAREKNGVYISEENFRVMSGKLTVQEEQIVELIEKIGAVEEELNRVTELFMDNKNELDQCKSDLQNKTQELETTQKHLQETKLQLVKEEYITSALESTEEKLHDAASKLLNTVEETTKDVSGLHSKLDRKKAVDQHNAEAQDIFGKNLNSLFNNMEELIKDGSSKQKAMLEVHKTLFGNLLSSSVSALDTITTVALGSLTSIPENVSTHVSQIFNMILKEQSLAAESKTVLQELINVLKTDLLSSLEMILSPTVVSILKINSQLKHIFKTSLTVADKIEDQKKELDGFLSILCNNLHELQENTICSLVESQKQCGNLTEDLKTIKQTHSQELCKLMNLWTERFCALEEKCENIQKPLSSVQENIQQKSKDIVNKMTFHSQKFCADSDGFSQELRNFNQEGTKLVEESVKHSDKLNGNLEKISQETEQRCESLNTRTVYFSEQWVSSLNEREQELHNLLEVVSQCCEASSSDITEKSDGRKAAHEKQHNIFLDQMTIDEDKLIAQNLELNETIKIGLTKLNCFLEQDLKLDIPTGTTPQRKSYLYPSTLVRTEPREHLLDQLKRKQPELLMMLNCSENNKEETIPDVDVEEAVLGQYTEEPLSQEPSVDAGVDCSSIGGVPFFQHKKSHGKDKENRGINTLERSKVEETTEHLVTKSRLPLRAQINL
The series can be described thus: Inhibition of KSP.

The nature of series [2]: Partition coefficient, log P of the compound. Type of series: physicochemical. To be noted: octanol/water.
Series [3] in a line: Ratio of IC50 for human KBV1 cells to human KB31 cells after 16 hrs. To be noted: KBV1 cells and KB31 cells, read-out: Ratio IC50. Type of series: cell-based. An outline of the steps:
(§1)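 IC50 for induction of G2/M (mitotic) block was determined in two human epidermoid carcinoma lines: parental KB-3-1, which lacks Pgp, and KB-V-1. KB-V-1 was derived by culturing KB-3-1 with vinblastine and highly overexpresses Pgp. The MDR ratio is the quotient of the KB-V-1 IC50 over the KB-3-1 IC50.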

A short description of series [4]: Dissociation constant, pKa of the compound. Type of series: physicochemical. An outline of the steps:
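Ionization constant measured with an automated pKa titrator; the value is the average of n = 3 determinations.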

Series [5] is described as follows: Solubility in 0.1 M citrate at pH 4.0. Format: physicochemical. The following applies: 0.1 M citrate buffer. An outline of the steps: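 Aqueous solubility measured on the free-base form in 0.1 M citrate, with an initial pH of 4.0.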
In series [6] the target is Voltage-gated inwardly rectifying potassium channel KCNH2 (Homo sapiens, UniProt Q12809). In words: Inhibition of hERG expressed in CHO cells by cell voltage clamp assay. Type of series: toxicity, cell-based. On the technique in general: Block of hERG is tested as a sign of cardiac risk.
Series [7] relates to MDR1. The series can be described thus: Efflux ratio of permeability from basolateral to apical over apical to basolateral side of the […] cell transfected with MDR1 by monolayer transport assay. Format: ADME, cell-based. To be noted: LLC-PK1. The procedure, abridged: (§2)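 Monolayer transport assay in LLC-PK1 cells transfected with the human MDR1 gene. The efflux ratio is basolateral-to-apical over apical-to-basolateral transport. Passive permeability is reported in 10^-6 cm/s.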

Series [8] concerns the target T1, Kinesin-like protein KIF11. The series can be described thus: Inhibition of KSP in KBV1 cells overexpressing Pgp. Format: cell-based. An outline of the steps: as §1
The test system of series [9] is MDR1. The series can be described thus: Permeability across LLCPK1 cells expressing MDR1 gene. Format: ADME, cell-based. To be noted: human, LLC-PK1; read-out: permeability. The procedure, abridged: as §2
The target in series [10] is T1, Kinesin-like protein KIF11. The series can be described thus: Inhibition of KSP in KB31 cells. Format: cell-based. The procedure, abridged:
as §1

Voltage-gated inwardly rectifying potassium channel KCNH2, sequence (Q12809 whole entry): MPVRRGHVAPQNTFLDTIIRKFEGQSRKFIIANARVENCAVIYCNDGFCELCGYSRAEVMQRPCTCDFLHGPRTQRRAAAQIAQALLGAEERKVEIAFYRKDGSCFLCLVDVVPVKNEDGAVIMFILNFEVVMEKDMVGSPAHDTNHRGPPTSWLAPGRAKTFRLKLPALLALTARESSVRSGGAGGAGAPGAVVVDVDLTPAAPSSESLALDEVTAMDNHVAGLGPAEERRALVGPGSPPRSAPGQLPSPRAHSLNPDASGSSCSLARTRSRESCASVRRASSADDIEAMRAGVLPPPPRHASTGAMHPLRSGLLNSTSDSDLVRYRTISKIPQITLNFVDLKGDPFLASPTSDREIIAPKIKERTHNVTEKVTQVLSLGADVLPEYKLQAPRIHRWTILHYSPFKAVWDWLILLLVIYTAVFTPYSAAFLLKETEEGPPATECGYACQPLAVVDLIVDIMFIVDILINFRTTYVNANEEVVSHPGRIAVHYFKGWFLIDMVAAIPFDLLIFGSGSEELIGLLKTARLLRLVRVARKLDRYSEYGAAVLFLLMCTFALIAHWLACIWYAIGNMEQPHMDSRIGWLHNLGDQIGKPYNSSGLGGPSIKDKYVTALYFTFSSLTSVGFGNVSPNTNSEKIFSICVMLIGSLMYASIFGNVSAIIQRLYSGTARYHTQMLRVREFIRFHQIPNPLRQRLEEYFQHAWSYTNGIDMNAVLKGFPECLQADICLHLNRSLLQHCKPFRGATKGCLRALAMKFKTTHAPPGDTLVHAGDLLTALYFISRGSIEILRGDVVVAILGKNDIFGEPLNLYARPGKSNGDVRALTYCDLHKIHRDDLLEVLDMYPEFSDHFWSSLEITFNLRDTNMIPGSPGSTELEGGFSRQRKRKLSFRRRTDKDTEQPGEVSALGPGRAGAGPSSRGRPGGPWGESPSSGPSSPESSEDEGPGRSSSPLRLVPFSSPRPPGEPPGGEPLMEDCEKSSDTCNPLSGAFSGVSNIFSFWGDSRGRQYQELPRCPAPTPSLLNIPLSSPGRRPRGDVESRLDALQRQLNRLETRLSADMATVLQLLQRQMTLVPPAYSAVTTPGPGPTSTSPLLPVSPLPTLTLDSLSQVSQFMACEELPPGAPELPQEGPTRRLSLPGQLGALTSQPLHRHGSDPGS

Consider `CCNCCC[C@@]1(c2ccccc2)C=C(c2cc(F)ccc2F)CN1C(=O)N(C)C`, for which, in series [1], the IC50 was found to be 0.0102 µM. In series [2], this compound yielded a logP of 1.6. Besides, in series [3], the selectivity ratio at 16 h was greater than 135. Further, the pKa in series [4] was 10.7.
On to `CN(C)C(=O)N1CC(c2cc(F)ccc2F)=C[C@@]1(CCCNCC(F)(F)F)c1ccccc1`, for which the concentration for half-maximal inhibition (IC50) in [1] was found to be 0.11 µM. Also, the logP in series [2] was greater than 3.2. In addition, in [3], the selectivity ratio at 16 h stood at 1. Besides, the pKa in series [4] worked out at 5.2.
As to `CN(C)C(=O)N1CC(c2cc(F)ccc2F)=C[C@@]1(CCCN)c1ccccc1`, the IC50 came to 0.0022 µM in series [1], 7.1 µM in [6] and 28 µM in [8]. Further, the lipophilicity (logP) in [2] turned out to be 1.1. The compound further had a solubility in series [5] greater than 12 mg/mL. Moreover, in series [3], the selectivity ratio at 16 h was found to be 1200. In series [4], this compound registered a pKa of 10.3. Besides, in the series on MDR1 [7], the efflux ratio stood at 18.5. In addition, the Papp in the series on MDR1 [9] was determined as 4 ×10⁻⁶ cm/s.
For `CN(C)C(=O)N1N=C(c2cc(F)ccc2F)C[C@@]1(CCCN)c1ccccc1`, the solubility in series [5] is greater than 12 mg/mL. In [6], half-maximal inhibition (IC50) was put at 19.3 µM. The selectivity ratio at 16 h in [3] came to 490. The pKa in [4] came out at 10.3.
`CN(C)C(=O)N1CC(c2cc(F)ccc2F)=C[C@@]1(CCCNCC(F)F)c1ccccc1` registered an IC50 in [1] of 0.0121 µM. Further, the logP in [2] was 3.4. Also, the selectivity ratio at 16 h in series [3] was determined as 3. This compound also had a pKa in series [4] of 7.
For `CN(C)C(=O)N1CC(c2cc(F)ccc2F)=C[C@@]1(CC[C@H](N)C(F)F)c1ccccc1`, the IC50 in [1] is 0.0052 µM; in [6], 15.9 µM; in [10], 0.024 µM; in series [8], 0.123 µM. In series [2], this compound came in with a logP of 3.2. This compound also gave a solubility in series [5] greater than 10 mg/mL. Moreover, the selectivity ratio at 16 h in [3] was 5. Besides, the efflux ratio with MDR1 [7] worked out at 2.5. The Papp with MDR1 [9] worked out at 38 ×10⁻⁶ cm/s.
Compound `CN(C)C(=O)N1CC(c2cc(F)ccc2F)=C[C@@]1(CCCNCCF)c1ccccc1` showed an IC50 in series [1] of 0.0102 µM. Further, the logP in series [2] was determined as 2.6. Besides, the selectivity ratio at 16 h in [3] is 32. In series [4], this compound came in with a pKa of 8.8.
